Results from ChEMBL document CHEMBL1135884 (J Med Chem, 2002).

Columns and labels:
Serine protease 1 = biological target: T1, Serine protease 1 (Bos taurus, UniProt P00760); experiment: Inhibitory concentration against bovine trypsin
T1 sequence (P00760 whole entry): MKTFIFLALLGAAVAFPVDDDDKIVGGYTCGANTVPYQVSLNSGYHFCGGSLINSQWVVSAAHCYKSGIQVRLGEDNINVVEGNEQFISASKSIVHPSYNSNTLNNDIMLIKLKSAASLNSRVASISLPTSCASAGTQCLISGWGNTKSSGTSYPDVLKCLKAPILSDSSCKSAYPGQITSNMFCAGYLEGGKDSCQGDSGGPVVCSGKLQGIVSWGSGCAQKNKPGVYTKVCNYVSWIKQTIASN

Prothrombin = Prothrombin (Homo sapiens, UniProt P00734); experiment: Inhibitory concentration against thrombin.
Coagulation factor X [1] = biological target: T2, Coagulation factor X (Homo sapiens, UniProt P00742); experiment: Inhibitory concentration against human Coagulation factor Xa(fXa)
T2 sequence (P00742 41-179 limits assumed): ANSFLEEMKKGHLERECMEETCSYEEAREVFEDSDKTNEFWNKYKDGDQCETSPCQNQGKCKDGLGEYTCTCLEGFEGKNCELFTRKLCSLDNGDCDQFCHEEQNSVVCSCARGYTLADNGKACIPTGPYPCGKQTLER
T2 sequence (P00742 235-488 limits assumed): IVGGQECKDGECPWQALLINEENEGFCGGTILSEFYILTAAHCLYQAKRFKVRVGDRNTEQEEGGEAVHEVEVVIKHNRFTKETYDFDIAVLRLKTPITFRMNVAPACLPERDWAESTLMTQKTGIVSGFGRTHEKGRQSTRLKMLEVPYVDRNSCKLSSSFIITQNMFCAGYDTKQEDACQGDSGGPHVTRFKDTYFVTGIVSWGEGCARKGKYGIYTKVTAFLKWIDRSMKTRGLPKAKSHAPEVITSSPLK
Summary of the method: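 4-Nitroaniline release was read by absorbance at 405 nm. Inhibitors were prepared as 40 mM DMSO stocks and tested at 500, 50 and 5 µM. Km and Ki were obtained by nonlinear regression, with known factor Xa inhibitors as reference.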

Coagulation factor X [2] = biological target: T2, Coagulation factor X; experiment: Inhibitory concentration against human Coagulation factor Xa (fXa)

| SMILES | Ki (Serine protease 1) [µM] | Ki (Prothrombin) [µM] | Ki (Coagulation factor X [1]) [µM] | Ki (Coagulation factor X [2]) [µM] |
| --- | --- | --- | --- | --- |
| N=C(N)c1cccc(C(=O)N[C@@H](C(=O)N2CCN(c3ccc(Cl)cc3)CC2)c2ccccc2)c1 | 1.7 | 1.6 | 0.016 | – |
| N=C(N)c1ccccc1 [BENZAMIDINE] | – | – | – | 0.2 |
| N=C(N)c1cccc(C(=O)NCC(=O)NCC2CCC(CN)CC2)c1 (configuration not stated) | 14 | – | – | – |
| N=C(N)c1cccc(C(=O)N[C@@H](C(=O)N2CCC(C(=O)c3ccccc3)CC2)c2ccccc2)c1 | 0.98 | – | – | – |
| CC(=N)N1CCC(Oc2ccc(N(Cc3ccc4ccc(C(=N)N)cc4c3)S(=O)(=O)CC(=O)O)cc2)CC1 [YM-60828] | 0.159 | – | – | – |

Second part, the compound after the results:

| Ki (Serine protease 1) [µM] | Ki (Prothrombin) [µM] | Ki (Coagulation factor X [1]) [µM] | Ki (Coagulation factor X [2]) [µM] | SMILES |
| --- | --- | --- | --- | --- |
| 7.4 | – | – | – | N=C(N)c1cccc(C(=O)N[C@@H](C(=O)NCC2CCC(CN)CC2)c2ccccc2)c1 (some centres not stated) |
| 12.5 | – | – | 2 | CCOC(=O)[C@@H](Cc1ccc2ccccc2c1)NC(=O)c1cccc(C(=N)N)c1 |
| 1.6 | – | – | 0.026 | N=C(N)c1cccc(C(=O)N[C@@H](C(=O)OCCC2CCN(C(=N)N)CC2)c2ccccc2)c1 |
